Measurements published in article PMC2225610 (The Journal of General Physiology, 1999).
Entries after “also recorded” stand apart in the source; their conditions may differ. Where two headings read alike, the source gives them in different places.

How the values were obtained:
[1] = target: T1, type 1 InsP3 receptor (cerebellar membranes) (Canis lupus familiaris, UniProt A0A8I3NKB2); experiment: InsP3 binding to cerebellar microsomes; set-up: species or system canine
Summary of the method: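 Canine cerebellar microsomes prepared with protease inhibitors. Membranes added, incubated 8 min at 0° or 22°C, then pelleted at 40,000 g for 10 min for scintillation counting. Nonspecific binding measured with 40–160 μM unlabeled InsP3. Two-site Scatchard fit; 3–5 repeats, separate preparations.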

[2] = target: T1, type 1 InsP3 receptor (cerebellar membranes); settings: ref Kaftan et al., 1997; cited from earlier work
[3] = target: T2, type 1 InsP3-gated Ca channel (Canis lupus familiaris, UniProt A0A8I3NKB2); settings: cited from earlier work
T2 sequence (A0A8I3NKB2 1-2757): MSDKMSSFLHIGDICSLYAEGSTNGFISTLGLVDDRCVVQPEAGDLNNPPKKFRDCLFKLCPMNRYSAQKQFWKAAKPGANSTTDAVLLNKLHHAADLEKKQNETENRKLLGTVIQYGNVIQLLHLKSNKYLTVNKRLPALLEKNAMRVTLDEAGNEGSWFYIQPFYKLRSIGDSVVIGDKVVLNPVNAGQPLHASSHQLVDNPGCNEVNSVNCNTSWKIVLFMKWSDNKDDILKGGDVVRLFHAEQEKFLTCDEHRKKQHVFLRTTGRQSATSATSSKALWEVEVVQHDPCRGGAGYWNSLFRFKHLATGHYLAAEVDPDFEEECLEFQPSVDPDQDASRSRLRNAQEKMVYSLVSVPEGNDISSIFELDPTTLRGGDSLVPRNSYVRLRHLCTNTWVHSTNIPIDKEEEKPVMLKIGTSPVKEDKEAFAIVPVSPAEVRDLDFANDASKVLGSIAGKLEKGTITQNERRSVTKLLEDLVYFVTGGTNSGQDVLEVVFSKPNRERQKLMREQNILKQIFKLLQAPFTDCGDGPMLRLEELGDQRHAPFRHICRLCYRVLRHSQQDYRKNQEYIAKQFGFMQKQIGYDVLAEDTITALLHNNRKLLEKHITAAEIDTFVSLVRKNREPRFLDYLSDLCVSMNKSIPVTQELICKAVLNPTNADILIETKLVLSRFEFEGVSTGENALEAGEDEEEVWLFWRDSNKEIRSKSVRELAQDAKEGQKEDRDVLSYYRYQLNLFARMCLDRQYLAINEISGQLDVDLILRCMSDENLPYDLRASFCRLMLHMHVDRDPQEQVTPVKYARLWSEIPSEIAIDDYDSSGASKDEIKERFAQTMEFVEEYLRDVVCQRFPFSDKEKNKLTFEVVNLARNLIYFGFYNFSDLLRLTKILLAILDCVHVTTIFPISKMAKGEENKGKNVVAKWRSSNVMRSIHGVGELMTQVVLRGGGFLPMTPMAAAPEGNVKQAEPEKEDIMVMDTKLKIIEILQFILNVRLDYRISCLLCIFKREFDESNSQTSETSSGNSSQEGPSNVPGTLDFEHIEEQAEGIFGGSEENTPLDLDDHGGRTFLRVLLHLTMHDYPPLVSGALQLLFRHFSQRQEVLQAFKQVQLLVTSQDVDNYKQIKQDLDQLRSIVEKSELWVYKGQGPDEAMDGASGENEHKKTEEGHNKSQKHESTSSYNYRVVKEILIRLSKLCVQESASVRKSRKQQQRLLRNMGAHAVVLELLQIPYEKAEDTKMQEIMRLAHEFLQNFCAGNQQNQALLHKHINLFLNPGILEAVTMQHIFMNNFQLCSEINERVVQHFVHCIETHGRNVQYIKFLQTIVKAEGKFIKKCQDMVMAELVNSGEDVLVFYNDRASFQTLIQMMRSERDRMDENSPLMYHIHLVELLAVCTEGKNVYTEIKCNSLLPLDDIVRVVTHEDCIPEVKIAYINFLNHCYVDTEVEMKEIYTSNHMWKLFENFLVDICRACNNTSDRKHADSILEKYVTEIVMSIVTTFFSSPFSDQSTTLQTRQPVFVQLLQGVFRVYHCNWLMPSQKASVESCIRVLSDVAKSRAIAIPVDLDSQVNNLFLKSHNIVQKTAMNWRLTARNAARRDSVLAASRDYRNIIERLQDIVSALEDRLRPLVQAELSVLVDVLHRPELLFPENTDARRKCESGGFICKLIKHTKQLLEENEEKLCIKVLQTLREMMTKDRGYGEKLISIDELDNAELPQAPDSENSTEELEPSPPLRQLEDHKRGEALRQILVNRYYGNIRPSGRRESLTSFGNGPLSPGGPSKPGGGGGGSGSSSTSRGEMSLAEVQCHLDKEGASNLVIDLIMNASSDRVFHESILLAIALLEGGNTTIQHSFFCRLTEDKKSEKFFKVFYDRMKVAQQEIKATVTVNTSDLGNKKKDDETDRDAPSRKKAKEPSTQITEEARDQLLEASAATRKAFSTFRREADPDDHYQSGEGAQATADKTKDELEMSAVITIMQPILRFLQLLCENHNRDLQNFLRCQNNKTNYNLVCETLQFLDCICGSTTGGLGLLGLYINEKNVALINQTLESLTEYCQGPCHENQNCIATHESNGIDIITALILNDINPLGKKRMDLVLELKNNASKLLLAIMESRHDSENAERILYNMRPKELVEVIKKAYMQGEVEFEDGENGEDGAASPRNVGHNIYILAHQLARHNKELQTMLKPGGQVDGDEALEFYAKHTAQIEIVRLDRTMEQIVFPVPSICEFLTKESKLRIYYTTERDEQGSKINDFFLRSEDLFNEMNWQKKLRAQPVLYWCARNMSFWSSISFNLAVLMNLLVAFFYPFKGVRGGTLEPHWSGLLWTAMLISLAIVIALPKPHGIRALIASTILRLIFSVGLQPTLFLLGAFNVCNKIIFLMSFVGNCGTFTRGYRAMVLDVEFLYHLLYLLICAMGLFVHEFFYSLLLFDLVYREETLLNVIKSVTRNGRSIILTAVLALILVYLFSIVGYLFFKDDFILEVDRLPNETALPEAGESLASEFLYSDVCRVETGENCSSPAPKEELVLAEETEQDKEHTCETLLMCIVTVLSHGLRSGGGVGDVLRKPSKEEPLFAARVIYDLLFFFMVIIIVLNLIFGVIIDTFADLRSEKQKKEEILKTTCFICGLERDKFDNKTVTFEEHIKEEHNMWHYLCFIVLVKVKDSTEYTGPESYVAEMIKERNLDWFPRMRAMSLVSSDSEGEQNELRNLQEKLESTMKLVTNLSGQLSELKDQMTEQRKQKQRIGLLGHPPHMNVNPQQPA

[4] = system: intracellular Ca; settings: 100 μM; ref Wakui et al., 1989; Petersen et al., 1991; cited from earlier work
[5] = target: InsP3-gated Ca channel tetrameric complex; experiment: Mathematical model of the tetrameric InsP3-gated channel complex; settings: read-out: Model dissociation constant, InsP3 low affinity site (J); 22°C
Summary of the method: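 Tetramer model: each subunit has a medium-affinity InsP3 site, a low-affinity InsP3 site and a Ca site, giving 125 states. Assumes mass-action binding, diffusion-limited on-rates and identical subunits, solved at equilibrium. Low-affinity occupancy defines the active state, with open/closed transitions. Unknown parameters found by quasi-Newton iterative fitting to single-channel open probability and Ca-dependent binding data at 22°C; open-time histograms add constraints.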

[6] = target: T2, type 1 InsP3-gated Ca channel; experiment: InsP3-gated channel activity in planar lipid bilayer; format: biochemical, canine
Summary of the method: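 Canine cerebellar microsomes fused into PE:PS (3:1) bilayers in decane. Cytosolic side: 500 μM Na-ATP, 500 μM EGTA, 110 mM Tris, 250 mM HEPES, pH 7.35, with CaCl2 to set free Ca, verified by BTC fluorescence. Luminal side: 53 mM Ba(OH)2 as carrier, 250 mM HEPES. InsP3 added to start activity. Held at 0 mV; filtered 1 kHz, digitized 5 kHz; open-time histograms compiled.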

[7] = system: cerebellar Purkinje cells; settings: flash photolysis; ref Khodakhah and Ogden, 1995; cited from earlier work

O=C(O)CN(CCOCCOCCN(CC(=O)O)CC(=O)O)CC(=O)O [EGTA]
Reversal of Ca-dependent inhibition of InsP3 binding by Ca chelation ([1]; EGTA added after Ca): fully reversible; also recorded: completely reversed; also recorded: completely reversible

O=P(O)(O)OC1[C@H](O)[C@H](OP(=O)(O)O)C(OP(=O)(O)O)[C@H](OP(=O)(O)O)[C@H]1O (stereo partly shown) [1,3,4,5-InsP4]
Specificity of low affinity site for 1,4,5-InsP3 versus 1,3,4,5-InsP4 [2]: low level of specificity

[Ba+2] [barium]
Effect on Ca-dependent inhibition of InsP3 binding ([1]; 100 μM free barium, data not shown): did not alter

[Ca+2] [Ca, calcium]
Effect of Ca on maximal number of InsP3 binding sites ([1]; 0° and 22°C): did not influence the maximal number of binding sites; also recorded: no evidence for an effect
Hill coefficient of Ca-dependent inhibition of InsP3 binding ([1]; 0°C): 1.5
Ca-dependent increase in Kd of InsP3 binding ([1]; 0°C, Ca 0.0004 to 10 μM, medium affinity site): ~3.5 fold
Decrease of InsP3 binding by Ca ([1]; 0°C, Ca increased from 0 to 100 μM, 10 nM InsP3): 66%
Hill coefficient of Ca-dependent inhibition of InsP3 binding ([1]; 22°C): 2.8
Reduction of InsP3 binding by Ca ([1]; 22°C, 170 nM InsP3, Ca 0.1 to 10 μM): 55%
Inhibition of channel activity by Ca ([3]; 5 μM Ca, 2 μM InsP3, ref Bezprozvanny et al., 1991): near complete inhibition

O=P(O)(S)O[C@@H]1[C@@H](O)[C@H](OP(O)(O)=S)[C@@H](OP(O)(O)=S)[C@H](O)[C@@H]1O (stereo partly shown) [InsPS3]
Effect on intracellular Ca [4]: sustained elevation of intracellular Ca

O=P(O)(O)O[C@@H]1[C@H](O)[C@H](O)[C@@H](OP(=O)(O)O)[C@H](OP(=O)(O)O)[C@H]1O [InsP3, inositol 1,4,5-trisphosphate]
Kd [5]: 10000 nM
Effect on intracellular Ca [4]: sustained elevation of intracellular Ca
Q10 of temperature-dependent change in InsP3 binding affinity ([1]; 0° vs 22°C, cerebellar membranes): 2.3
Difference between medium and low affinity site dissociation constants ([1]; 22°C (0.3 vs ∼10 μM)): 30 ×
Difference in dissociation constants between medium and low affinity sites ([1]; 37°C (1 vs. 10 μM), predicted): 10 fold
Kd ([1]; read-out: Kd for InsP3 binding at high Ca, 22°C, 50 μM free Ca): 1780 nM
Kd ([1]; read-out: Kd of InsP3 binding, medium affinity site, 22°C): 312 nM
Channel open time constant, fast component ([6]; 0.01 μM Ca, 2 μM InsP3): 1.8 ms
Channel open time constant, slow component ([6]; 0.01 μM Ca, 2 μM InsP3): 9.3 ms
Channel open time constant, fast component ([6]; 0.1 μM Ca): 0.6 ms
Channel open time constant, slow component ([6]; 0.1 μM Ca): 4.7 ms
Intracellular InsP3 needed to induce Ca release [7]: at least 9 μM
Effect of high InsP3 on Ca-dependent inhibition of channel activity ([3]; 180 μM InsP3, ref Kaftan et al., 1997): overcame the Ca-dependent inhibition of channel activity
Hill coefficient from single channel activity determinations ([3]; ref Watras et al., 1991): 1.0
